Consider 25 compounds from ChEMBL document CHEMBL2346615, “Design, synthesis, and molecular modelling of pyridazinone and phthalazinone derivatives as protein kinases inhibitors” (Bioorg Med Chem Lett, 2013).

For test [1], the target named is Dual specificity tyrosine-phosphorylation-regulated kinase 1A (Rattus norvegicus, UniProt Q63470). Nature of the test: Inhibition of rat recombinant DYRK1A expressed in Escherichia coli using myelin basic protein as substrate after 30 mins by scintillation counting analysis in presence of [gamma-33P]ATP.
The target in test [2] is Glycogen synthase kinase-3 (Sus scrofa, UniProt B2LUN4+I6LNT8). Nature of the test: Inhibition of pig brain GSK-3alpka/beta using YRRAAVPPSPSLSRHSSPHQSpEDEEE as substrate after 30 mins by scintillation counting analysis in presence of [gamma-33P]ATP.
In test [3] the target is Cyclin-dependent kinase 5/CDK5 activator 1 (Homo sapiens, UniProt Q00535). Nature of the test: Inhibition of human recombinant CDK5/p25 after 30 mins by scintillation counting analysis in presence of [gamma-33P]ATP. In kind it is protein-complex assay.
Cyclin-dependent kinase 5/CDK5 activator 1, sequence (Q00535 whole entry, canonical isoform): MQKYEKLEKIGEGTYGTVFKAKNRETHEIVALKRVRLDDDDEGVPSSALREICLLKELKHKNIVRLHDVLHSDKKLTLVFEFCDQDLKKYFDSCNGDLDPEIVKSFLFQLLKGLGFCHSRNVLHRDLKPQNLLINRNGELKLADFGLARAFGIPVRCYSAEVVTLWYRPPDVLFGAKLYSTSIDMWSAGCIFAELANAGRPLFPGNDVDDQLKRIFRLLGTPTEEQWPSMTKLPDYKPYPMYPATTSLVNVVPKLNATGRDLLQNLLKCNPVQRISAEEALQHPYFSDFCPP
Cyclin-dependent kinase 5/CDK5 activator 1, sequence (Q15078 whole entry, further chain, canonical isoform): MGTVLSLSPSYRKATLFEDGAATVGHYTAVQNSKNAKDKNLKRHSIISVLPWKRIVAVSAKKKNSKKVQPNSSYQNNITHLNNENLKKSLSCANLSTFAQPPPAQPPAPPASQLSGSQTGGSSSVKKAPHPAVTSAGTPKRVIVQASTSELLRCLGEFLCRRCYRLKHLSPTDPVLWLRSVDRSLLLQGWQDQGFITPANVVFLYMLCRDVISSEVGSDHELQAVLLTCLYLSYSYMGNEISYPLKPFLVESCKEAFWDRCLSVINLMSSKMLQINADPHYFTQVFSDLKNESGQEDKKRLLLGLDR
Test [4] deals with T1, Casein kinase I isoform alpha (Sus scrofa, UniProt O19175).
T1 sequence (O19175 whole entry): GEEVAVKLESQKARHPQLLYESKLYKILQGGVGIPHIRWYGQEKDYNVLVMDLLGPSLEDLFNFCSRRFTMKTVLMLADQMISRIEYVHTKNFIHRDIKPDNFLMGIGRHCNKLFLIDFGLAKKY
The test can be described thus: Inhibition of pig brain CK1 using RRKHAAIGpSAYSITA as substrate after 30 mins by scintillation counting analysis in presence of [gamma-33P]ATP.

Test [5] has as its system HL-60. Nature of the test: Cytotoxicity against human HL60 cells after 48 hrs by MTT assay. Type of test: functional, cell-based. The note with it: HL-60, 48 h. An outline of the steps: (§1)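 Run in triplicate, with the mean reported; the IC50 for each cell line comes from non-linear regression with a 95% confidence interval.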
The test system of test [6] is SF-295. The test can be described thus: Cytotoxicity against human SF295 cells after 48 hrs by MTT assay. In kind it is functional, cell-based. The note with it: SF-295, 48 h. The gist of the method: as §1
Test [7] concerns HCT-116. Nature of the test: Cytotoxicity against human HCT116 cells after 48 hrs by MTT assay. The conditions noted are these: HCT-116, 48 h. In kind it is functional, cell-based. The gist of the method:
as §1

Test [8] relates to OVCAR-8. The test can be described thus: Cytotoxicity against human OVCAR8 cells after 48 hrs by MTT assay. The note with it: OVCAR-8, 48 h. Type of test: functional, cell-based. The gist of the method: as §1

pIC50: −log10 of the molar value.

On to `CC(=O)Nc1n[nH]c(=O)c2ccccc12`, for which the negative logarithm of the IC50 (pIC50) in test [1], in test [3] and in test [4] was under 5.00 each time. Moreover, in test [2], the IC50 was over 10 µM.
For `O=c1[nH]nc(NCc2ccccc2)cc1-c1ccccc1`, the pIC50 in test [1], in test [3] and in test [4] was under 5.00 throughout. Besides, the IC50 in test [2] was over 10 µM.
For the compound `CC(C)C(=O)Nc1n[nH]c(=O)c2ccccc12`, the negative-log IC50 (pIC50) in test [1], in test [3] and in test [4] was under 5.00 throughout. Moreover, the half-inhibitory concentration (IC50) in test [2] is over 10 µM.
In the case of `O=c1[nH]nc(NCCN2CCCCC2)c2ccccc12`, the negative logarithm of the IC50 (pIC50) in test [1], in test [3] and in test [4] was under 5.00 in each case. Further, the half-maximal inhibitory concentration (IC50) in test [2] was over 10 µM.
Regarding `O=c1cc(-c2ccccc2)c(NCCN2CCCCC2)n[nH]1`, the pIC50 in test [1], in test [3] and in test [4] was under 5.00 each time. Besides, the IC50 in test [2] was over 10 µM.
Take `O=C(Nc1cc(-c2ccccc2)c(=O)[nH]n1)c1ccccc1`: the pIC50 in test [1], in test [3] and in test [4] was under 5.00 in each case. The IC50 in test [2] is over 10 µM.
Take `CC(=O)Nc1n[nH]c(=O)cc1-c1ccccc1`: the negative-log IC50 (pIC50) in test [1], in test [3] and in test [4] was under 5.00 in each case. Further, the IC50 in test [2] was over 10 µM.
As for `Nc1cc(-c2ccccc2)c(=O)[nH]n1`, the negative-log IC50 (pIC50) in test [1] was 5.22; in test [5], 5.44; in test [6], 5.24; in test [7] it was 5.36; in test [8], 5.31; in test [3] it was under 5.00. Further, the pIC50 in test [4] was under 5.00. Moreover, the half-inhibitory concentration (IC50) in test [2] turned out to be 8.1 µM.
For the compound `CCCNc1n[nH]c(=O)c2ccccc12`, the negative logarithm of the IC50 (pIC50) in test [1], in test [3] and in test [4] was under 5.00 throughout. Besides, the IC50 in test [2] was over 10 µM.
`CC(C)C(=O)N(C(=O)C(C)C)c1n[nH]c(=O)c2ccccc12`: the pIC50 in test [1], in test [3] and in test [4] was under 5.00 in each case. For the same compound, the half-inhibitory concentration (IC50) in test [2] was over 10 µM.
`O=c1[nH]nc(NCCN2CCCCC2)cc1-c1ccccc1`: the pIC50 in test [1], in test [3] and in test [4] was under 5.00 in each case. In addition, the IC50 in test [2] is over 10 µM.
Consider `CN1CCC(Nc2cc(-c3ccccc3)c(=O)[nH]n2)CC1`, for which the negative-log IC50 (pIC50) in test [1], in test [3] and in test [4] was under 5.00 in each case. Further, the 50% inhibitory concentration (IC50) in test [2] is over 10 µM.
Turning to `O=c1cc(-c2ccccc2)c(NCc2ccccc2)n[nH]1`, the pIC50 in test [1], in test [3] and in test [4] was under 5.00 in each case. In test [2], the IC50 was over 10 µM.
Regarding `Nc1n[nH]c(=O)c2ccccc12`, the pIC50 in test [1] was 5.39; in test [5] it was 5.05; in test [6], 5.22; in test [7], 4.90; in test [8] it was 4.93; in test [3] it was under 5.00. Moreover, in test [4], the pIC50 was under 5.00. Also, the IC50 in test [2] was over 10 µM.
In the case of `CCCNc1cc(-c2ccccc2)c(=O)[nH]n1`, the pIC50 in test [1], in test [3] and in test [4] was under 5.00 throughout. For the same compound, the IC50 in test [2] was over 10 µM.
For `CCCNc1n[nH]c(=O)cc1-c1ccccc1`, the negative logarithm of the IC50 (pIC50) in test [1], in test [3] and in test [4] was under 5.00 throughout. The IC50 in test [2] was over 10 µM.
As to `O=C(Cc1ccccc1)Nc1n[nH]c(=O)c2ccccc12`, the negative logarithm of the IC50 (pIC50) in test [1], in test [3] and in test [4] was under 5.00 in each case. Further, the IC50 in test [2] is over 10 µM.
As to `O=C(Cc1ccccc1)Nc1nnc(Cl)c2ccccc12`, the pIC50 in test [1], in test [3] and in test [4] was under 5.00 in each case. Moreover, the 50% inhibitory concentration (IC50) in test [2] is over 10 µM.
As for `CC(=O)N(C(C)=O)c1n[nH]c(=O)c2ccccc12`, the pIC50 in test [1], in test [3] and in test [4] was under 5.00 in each case. Also, in test [2], the half-inhibitory concentration (IC50) is over 10 µM.
Take `O=C(Cc1ccccc1)N(C(=O)Cc1ccccc1)c1nnc(Cl)c2ccccc12`: the pIC50 in test [1], in test [3] and in test [4] was under 5.00 in each case. In test [2], the concentration for half-maximal inhibition (IC50) was over 10 µM.
With `CCCCCC(=O)N(C(=O)CCCCC)c1nnc(Cl)c2ccccc12`, the pIC50 in test [1], in test [3] and in test [4] was under 5.00 in each case. The IC50 in test [2] was over 10 µM.
On to `O=C(Nc1cc(-c2ccccc2)c(Cl)nn1)c1ccccc1`, for which the negative-log IC50 (pIC50) in test [1], in test [3] and in test [4] was under 5.00 each time. Moreover, the half-maximal inhibitory concentration (IC50) in test [2] is over 10 µM.
On to `O=C(Nc1n[nH]c(=O)c2ccccc12)c1ccccc1`, for which the negative logarithm of the IC50 (pIC50) in test [1], in test [3] and in test [4] was under 5.00 each time. For the same compound, in test [2], the IC50 is over 10 µM.
Consider `Nc1n[nH]c(=O)cc1-c1ccccc1`, for which the pIC50 in test [1], in test [3] and in test [4] was under 5.00 in each case. Moreover, the IC50 in test [2] is over 10 µM.
On to `CC(=O)Nc1cc(-c2ccccc2)c(=O)[nH]n1`, for which the pIC50 in test [1] is 5.00; in test [5] it was 4.94; in test [6] it was 5.12; in test [7], 4.81; in test [8] it was 4.85; in test [3], under 5.00. In test [4], the pIC50 is under 5.00. Further, the IC50 in test [2] was found to be 2.2 µM.
